ChEMBL document CHEMBL1141492, “Potent, exceptionally selective, orally bioavailable inhibitors of TNF-alpha Converting Enzyme (TACE): novel 2-substituted-1H-benzo[d]imidazol-1-yl)methyl)benzamide P1' substituents” (Bioorg Med Chem Lett, 2008)

Experiments:
[1] = biological target: Disintegrin and metalloproteinase domain-containing protein 17 (Sus scrofa, UniProt O77636); assay: Inhibition of semi purified pig TACE
[2] = test system: Blood; assay: Reduction of LPS-induced TNFalpha in human whole blood; assay type: functional, tissue-based
Outline: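 LPS-induced TNF-α production in human whole blood; suppression of TNF-α measured.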

[3] = biological target: T1, Interstitial collagenase (Homo sapiens, UniProt P03956); assay: Inhibition of MMP1
T1 sequence (P03956 whole entry): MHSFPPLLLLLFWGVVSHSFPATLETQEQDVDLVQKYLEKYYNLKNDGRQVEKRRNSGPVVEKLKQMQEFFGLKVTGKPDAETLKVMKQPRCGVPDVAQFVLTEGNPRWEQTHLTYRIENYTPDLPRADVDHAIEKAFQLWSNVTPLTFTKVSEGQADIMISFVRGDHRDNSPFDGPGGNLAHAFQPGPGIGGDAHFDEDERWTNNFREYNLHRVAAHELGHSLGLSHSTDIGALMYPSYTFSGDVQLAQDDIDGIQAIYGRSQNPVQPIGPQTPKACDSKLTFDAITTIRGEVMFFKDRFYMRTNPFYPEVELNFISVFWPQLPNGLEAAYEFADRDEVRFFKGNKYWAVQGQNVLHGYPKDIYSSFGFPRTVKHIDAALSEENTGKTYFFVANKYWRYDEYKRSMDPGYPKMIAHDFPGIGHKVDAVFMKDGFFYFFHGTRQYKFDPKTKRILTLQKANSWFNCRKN

[4] = biological target: 72 kDa type IV collagenase (Homo sapiens, UniProt P08253); assay: Inhibition of MMP2
[5] = biological target: Matrix metalloproteinase-9 (Homo sapiens, UniProt P14780); assay: Inhibition of MMP9
[6] = Apparent permeability across human Caco-2 cells; assay type: ADME, cell-based
Outline: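 Apparent permeability measured across Caco-2 cell monolayers in the apical-to-basolateral (A→B) direction.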

[7] = Clearance in Sprague-Dawley rat at 5.0 mg/kg, iv; assay type: ADME, organism-based; parameters: dose 5 mg/kg, route intravenous; conditions: in vivo
Outline: (§1)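 Discrete or cassette (n-in-1) dosing, given intravenously and orally. Sprague–Dawley rats received 5.0 mg/kg iv and 8.0 mg/kg po; beagle dogs received 2.0 mg/kg iv and 8.0 mg/kg po. Three animals per dosing group; averaged values reported. AUC is reported in nM h.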

[8] = Oral bioavailability in Sprague-Dawley rat at 8.0 mg/kg; assay type: ADME, organism-based; conditions: in vivo; outline: as §1

Disintegrin and metalloproteinase domain-containing protein 17, sequence (O77636 whole entry, the tested form may be a part): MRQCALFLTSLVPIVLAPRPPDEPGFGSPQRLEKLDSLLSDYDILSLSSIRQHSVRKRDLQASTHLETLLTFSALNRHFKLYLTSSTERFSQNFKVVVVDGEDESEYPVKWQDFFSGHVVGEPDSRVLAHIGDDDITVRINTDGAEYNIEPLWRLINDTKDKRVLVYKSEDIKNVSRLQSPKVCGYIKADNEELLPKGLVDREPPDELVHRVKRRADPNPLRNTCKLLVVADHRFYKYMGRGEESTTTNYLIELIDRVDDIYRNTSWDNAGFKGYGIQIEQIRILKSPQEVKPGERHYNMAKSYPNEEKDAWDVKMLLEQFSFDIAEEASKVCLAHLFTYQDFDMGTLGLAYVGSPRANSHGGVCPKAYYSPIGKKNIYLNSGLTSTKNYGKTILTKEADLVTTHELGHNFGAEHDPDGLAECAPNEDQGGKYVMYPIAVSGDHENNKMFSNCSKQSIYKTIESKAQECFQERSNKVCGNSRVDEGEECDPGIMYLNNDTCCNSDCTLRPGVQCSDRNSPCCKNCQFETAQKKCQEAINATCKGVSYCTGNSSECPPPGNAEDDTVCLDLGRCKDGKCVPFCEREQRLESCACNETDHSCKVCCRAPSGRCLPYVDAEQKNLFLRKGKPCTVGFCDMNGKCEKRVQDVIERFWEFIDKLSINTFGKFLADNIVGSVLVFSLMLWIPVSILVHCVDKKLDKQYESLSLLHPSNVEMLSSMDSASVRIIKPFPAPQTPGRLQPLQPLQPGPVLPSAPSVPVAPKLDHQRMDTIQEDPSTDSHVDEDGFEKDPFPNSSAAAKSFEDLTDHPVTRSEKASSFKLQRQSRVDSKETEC
Matrix metalloproteinase-9, sequence (P14780 whole entry): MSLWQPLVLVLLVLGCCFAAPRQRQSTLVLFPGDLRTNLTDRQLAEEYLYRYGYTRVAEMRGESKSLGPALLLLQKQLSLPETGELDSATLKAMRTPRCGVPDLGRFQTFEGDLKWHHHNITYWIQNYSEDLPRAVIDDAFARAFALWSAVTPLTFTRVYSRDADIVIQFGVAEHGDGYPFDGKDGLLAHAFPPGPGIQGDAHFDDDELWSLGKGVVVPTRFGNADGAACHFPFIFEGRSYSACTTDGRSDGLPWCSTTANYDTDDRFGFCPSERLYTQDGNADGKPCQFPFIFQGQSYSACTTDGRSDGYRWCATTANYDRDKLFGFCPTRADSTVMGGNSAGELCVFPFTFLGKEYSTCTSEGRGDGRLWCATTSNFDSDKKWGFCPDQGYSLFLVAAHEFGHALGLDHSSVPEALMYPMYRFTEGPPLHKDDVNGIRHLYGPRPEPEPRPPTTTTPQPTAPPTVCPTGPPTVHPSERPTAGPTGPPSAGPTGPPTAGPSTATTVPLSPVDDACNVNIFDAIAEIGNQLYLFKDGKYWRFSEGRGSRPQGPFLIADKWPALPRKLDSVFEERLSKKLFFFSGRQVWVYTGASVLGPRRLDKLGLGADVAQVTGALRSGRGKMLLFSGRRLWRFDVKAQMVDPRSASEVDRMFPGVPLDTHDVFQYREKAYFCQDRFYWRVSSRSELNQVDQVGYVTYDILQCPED
72 kDa type IV collagenase, sequence (P08253 whole entry): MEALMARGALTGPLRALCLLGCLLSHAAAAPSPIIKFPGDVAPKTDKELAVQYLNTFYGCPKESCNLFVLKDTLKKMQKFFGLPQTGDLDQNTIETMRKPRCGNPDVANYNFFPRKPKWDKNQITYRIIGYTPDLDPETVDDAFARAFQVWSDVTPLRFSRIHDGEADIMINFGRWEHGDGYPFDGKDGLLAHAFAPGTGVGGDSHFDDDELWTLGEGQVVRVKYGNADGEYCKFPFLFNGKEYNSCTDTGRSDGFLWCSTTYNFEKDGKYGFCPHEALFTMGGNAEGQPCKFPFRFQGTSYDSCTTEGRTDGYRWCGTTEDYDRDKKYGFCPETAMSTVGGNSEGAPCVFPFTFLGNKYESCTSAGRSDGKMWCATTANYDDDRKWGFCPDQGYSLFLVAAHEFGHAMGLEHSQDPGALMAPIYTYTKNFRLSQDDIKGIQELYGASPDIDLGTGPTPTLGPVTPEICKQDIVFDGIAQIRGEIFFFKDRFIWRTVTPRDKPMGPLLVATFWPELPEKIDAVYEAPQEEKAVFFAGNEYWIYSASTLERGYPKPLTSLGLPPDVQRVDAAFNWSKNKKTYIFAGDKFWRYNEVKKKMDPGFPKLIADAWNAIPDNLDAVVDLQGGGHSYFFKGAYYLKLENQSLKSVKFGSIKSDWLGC

Row | Structure (SMILES) | IC50 [1] | IC50 [2] | Ki [3] | Ki [4] | Ki [5] | Papp [6] | clearance [7] | bioavailability [8]
1 | CC(C)c1nc2ccccc2n1Cc1ccc(C(=O)N[C@@H]2CCOC[C@@H]2C(=O)NO)cc1 | 1.6 nM | 105 nM | > 4950 nM | > 3330 nM | > 2130 nM | 0.5 ×10⁻⁶ cm/s | 63.3 mL/min/kg | 8%
2 | CC(F)(F)c1nc2ccccc2n1Cc1ccc(C(=O)N[C@@H]2CCOC[C@@H]2C(=O)NO)cc1 | 2.6 nM | 188 nM | > 4950 nM | > 3330 nM | > 2130 nM | 0.7 ×10⁻⁶ cm/s | 20 mL/min/kg | 55%
3 | O=C(N[C@@H]1C[C@@]2(CCCO2)C[C@@H]1C(=O)NO)c1ccc(Cn2c(C3CC3)nc3ccccc32)cc1 | 1.3 nM | 42 nM | > 4950 nM | > 3330 nM | > 2130 nM | 0.1 ×10⁻⁶ cm/s | 23.3 mL/min/kg | 14%
4 | CC(C)c1nc2ccccc2n1Cc1ccc(C(=O)N[C@@H]2CCC[C@@H]2C(=O)NO)cc1 | 1 nM | 65 nM | > 4950 nM | > 3330 nM | > 2130 nM | 0.1 ×10⁻⁶ cm/s | 50 mL/min/kg | 8%
5 | O=C(N[C@@H]1CCC[C@@H]1C(=O)NO)c1ccc(Cn2c(C3CC3)nc3ccccc32)cc1 | 2.7 nM | 54 nM | > 4950 nM | > 3330 nM | > 2130 nM | 2 ×10⁻⁶ cm/s | 25 mL/min/kg | 22%
6 | CSc1nc2ccccc2n1Cc1ccc([C@]2(N)CCN([C@H](CC(C)C)C(=O)NO)C2=O)cc1 | 6.2 nM | 316 nM | > 4950 nM | 302 nM | 934 nM | – | – | –
7 | CC(C)(F)c1nc2ccccc2n1Cc1ccc(C(=O)N[C@@H]2CCOC[C@@H]2C(=O)NO)cc1 | 2.2 nM | 153 nM | > 4950 nM | > 3330 nM | > 2130 nM | 0.3 ×10⁻⁶ cm/s | 31.7 mL/min/kg | 36%
8 | CC(C)(F)c1nc2ccccc2n1Cc1ccc(C(=O)N[C@@H]2C[C@@]3(CCCO3)C[C@@H]2C(=O)NO)cc1 | < 1 nM | 140 nM | > 4950 nM | > 3330 nM | > 2130 nM | 2.4 ×10⁻⁶ cm/s | 40 mL/min/kg | 33%

The remaining compounds from weak to strong by IC50 [1], led by results:

Row | IC50 [1] | IC50 [2] | Ki [3] | Ki [4] | Ki [5] | Papp [6] | clearance [7] | bioavailability [8] | Structure (SMILES)
9 | 2.6 nM | 56 nM | > 2130 nM | > 2130 nM | > 2130 nM | 0.1 ×10⁻⁶ cm/s | – | – | Cc1nc2ccccc2n1Cc1ccc(C(=O)N[C@@H]2CNC[C@@H]2C(=O)NO)cc1
10 | 2.3 nM | 317 nM | > 4950 nM | > 3330 nM | > 2130 nM | 0.4 ×10⁻⁶ cm/s | 113 mL/min/kg | 8% | C#CCN1C[C@H](C(=O)NO)[C@H](NC(=O)c2ccc(Cn3c(C(C)(C)C)nc4ccccc43)cc2)C1
11 | 2 nM | 252 nM | > 4950 nM | > 3330 nM | > 2130 nM | 1.4 ×10⁻⁶ cm/s | 48.3 mL/min/kg | 29% | CC(C)(C)c1nc2ccccc2n1Cc1ccc(C(=O)N[C@@H]2C[C@@]3(CCCO3)C[C@@H]2C(=O)NO)cc1
12 | 1.6 nM | 34 nM | > 2130 nM | > 2130 nM | > 2130 nM | 0.2 ×10⁻⁶ cm/s | – | – | CSc1nc2ccccc2n1Cc1ccc(C(=O)N[C@@H]2CNC[C@@H]2C(=O)NO)cc1
13 | 1.6 nM | 64 nM | > 2130 nM | > 2130 nM | > 2130 nM | 0.1 ×10⁻⁶ cm/s | – | – | CC(C)c1nc2ccccc2n1Cc1ccc(C(=O)N[C@@H]2CNC[C@@H]2C(=O)NO)cc1
14 | 1.1 nM | 69 nM | > 4950 nM | > 3330 nM | > 2130 nM | 0.1 ×10⁻⁶ cm/s | 115 mL/min/kg | 22% | CC(C)c1nc2ccccc2n1Cc1ccc(C(=O)N[C@@H]2C[C@@]3(CCCO3)C[C@@H]2C(=O)NO)cc1
